Assay results from different studies.
Observed: cell growth or viability

CNc1ncc2c(/C=C/C(=O)N3CCC(OC)CC3)nn(Cc3cccc(OC)c3)c2n1
EC50 (OE33; resazurin; 5 days): 2.89 µM

C=CC(=O)NC1CCN(c2ncc3ncnc(Nc4ccc(Oc5ccc6c(c5)ncn6C)c(C)c4)c3n2)CC1
EC50 (SBC-5): 0.325 µM

CNc1ncc2c(/C=C/C(=O)N3CCC(C)CC3)nn(CC3CCCC3)c2n1
EC50 (OE33; resazurin; 5 days): > 30 µM

CC(C)(C)c1cnc(CSc2cnc(NC(=O)C3CCN(CCCCCCCCSc4cccc5c4C(=O)N(C4CCC(=O)NC4=O)C5=O)CC3)s2)o1 (stereo not drawn)
viability (HH; CCK-8; 0.25 µM): 0%

CC(=NNC(=O)c1ccncc1)c1ccc(Nc2nnc(-c3ccc(Cl)cc3)c3ccccc23)cc1
cell death (HepG2; MTT; 0.156 µM): 17.1%

CC(C)(C)c1cnc(CSc2cnc(NC(=O)C3CCN(C(=O)CCCSc4cccc5c4C(=O)N(C4CCC(=O)NC4=O)C5=O)CC3)s2)o1 (stereo not drawn)
viability (HH; CCK-8; 0.25 µM): 86.7%

O=C(Nc1ccc(Oc2nnc(-c3ccc(Cl)cc3)c3ccccc23)cc1)c1cccc([N+](=O)[O-])c1
cell death (HepG2; MTT; 10 µM): 93.8%

CC(C)(C)c1cnc(CSc2cnc(NC(=O)C3CCN(CCCCCCCCSc4cccc5c4CN(C4CCC(=O)NC4=O)C5=O)CC3)s2)o1 (stereo not drawn)
viability (HH; CCK-8; 1 nM): 97.4%

CCOC(=O)c1nn(-c2cccc(Cl)c2)/c(=N/N=C(\C)c2ccc(NC(=O)c3ccc(Cl)cc3)cc2)s1
viability (HepG2; MTT; 0.156 µM): 24.6%

CNc1ncc2c(/C=C/C(=O)N3CCC(OC)CC3)nn(CC(OC)OC)c2n1
EC50 (OE33; resazurin; 5 days): > 30 µM

O=C(Nc1ccc(Oc2nnc(-c3ccc(Cl)cc3)c3ccccc23)cc1)c1ccccc1
viability (HepG2; MTT; 2.5 µM; 24 h): 3.4%

CNc1ncc2c(/C=C/C(=O)N3CCC(OC)CC3)nn(Cc3ccccc3)c2n1
EC50 (OE33; resazurin; 5 days): 7.49 µM

CC(C)(C)c1cnc(CSc2cnc(NC(=O)C3CCN(C(=O)COCCOCCSc4cccc5c4C(=O)N(C4CCC(=O)NC4=O)C5=O)CC3)s2)o1 (stereo not drawn)
viability (HH; CCK-8; 0.4 µM): 47.3%

CC(=O)c1nn(-c2ccc(C)cc2)/c(=N/N=C(\C)c2ccc(NC(=O)c3ccccc3)cc2)s1
viability (HepG2; MTT; 1.25 µM): 5.9%

CC(=O)Nc1ccc(Oc2nnc(-c3ccc(Cl)cc3)c3ccccc23)cc1
cell death (HepG2; MTT; 0.625 µM): 88.3%

CNc1ncc2c(/C=C/C(=O)N3CCCC(OC)C3)nn(Cc3cccc(C)c3)c2n1 (stereo not drawn)
EC50 (OE33; resazurin; 5 days): 17.6 µM

S=C(Nc1ccccc1)Nc1ccc(Oc2nnc(-c3ccc(Cl)cc3)c3ccccc23)cc1
viability (HepG2; MTT; 1.25 µM; 24 h): 57.1%

CC(C)(C)c1cnc(CSc2cnc(NC(=O)C3CCN(CCCCCCCSc4cccc5c4C(=O)N(C4CCC(=O)NC4=O)C5=O)CC3)s2)o1 (stereo not drawn)
viability (HH; CCK-8; 0.5 µM): 0%

CNc1ncc2c(/C=C/C(=O)N3CCC(OC)CC3)nn(CC3CCCCC3)c2n1
EC50 (OE33; resazurin; 5 days): 6.51 µM

CC(=NNC(=O)c1cccnc1)c1ccc(Nc2nnc(-c3ccc(Cl)cc3)c3ccccc23)cc1
cell death (HepG2; MTT; 0.312 µM): 6.41%

CNc1ncc2c(/C=C/C(=O)N3CCC(OC)CC3)nn(CC3CCCO3)c2n1 (stereo not drawn)
EC50 (OE33; resazurin; 5 days): > 30 µM

CC(=NNC(=S)Nc1ccccc1)c1ccc(Nc2nnc(-c3ccc(Cl)cc3)c3ccccc23)cc1
cell death (HepG2; MTT; 0.312 µM): 0.861%

COC1CCN(C(=O)/C=C/c2nn(CC3CCCC3)c3ncnc(N)c23)CC1
EC50 (OE33; resazurin; 5 days): > 30 µM

CC(=NNC(N)=S)c1ccc(Nc2nnc(-c3ccc(Cl)cc3)c3ccccc23)cc1
cell death (HepG2; MTT; 2.5 µM): 91.9%
